# Data reported in publication PMC9907361 (Gastric cancer : official journal of the International …, 2021).
# “Also recorded” adds a separate entry of the source.
# Columns and labels:
# [1] = target: human STAT3 (residues 127–688) (Homo sapiens, UniProt P40763); experiment: ITC binding of galectin-3 peptides to STAT3; settings: abstract statement
# Summary of the method: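 Human STAT3 residues 127–688 was expressed from pET22b(+) and purified. ITC was run at 25 °C. Wild-type and Y45-phosphorylated galectin-3 peptides (140 μM each) in 20 mM Tris pH 7.5, 300 mM NaCl were injected at 220 s intervals into 7 μM STAT3. Heats of dilution from buffer controls were subtracted, and data were fitted to a single set of binding sites model.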
# AGS cells = format: cell-based, human
# cells = settings: cited from earlier work
# [2] = system: AGS cells overexpressing WNT1; experiment: Lactose/mannose treatment of WNT1-overexpressing AGS cells; format: cell-based, human; settings: 50 mM, 4 h preincubation
# Summary of the method: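 AGS cells were transfected with HA-WNT1. Lactose or mannose (50 mM) was added 4 h before cell extraction, and the indicated proteins were then detected in the extracts.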
# human STAT3 (residues 127–688), sequence (P40763 127-688): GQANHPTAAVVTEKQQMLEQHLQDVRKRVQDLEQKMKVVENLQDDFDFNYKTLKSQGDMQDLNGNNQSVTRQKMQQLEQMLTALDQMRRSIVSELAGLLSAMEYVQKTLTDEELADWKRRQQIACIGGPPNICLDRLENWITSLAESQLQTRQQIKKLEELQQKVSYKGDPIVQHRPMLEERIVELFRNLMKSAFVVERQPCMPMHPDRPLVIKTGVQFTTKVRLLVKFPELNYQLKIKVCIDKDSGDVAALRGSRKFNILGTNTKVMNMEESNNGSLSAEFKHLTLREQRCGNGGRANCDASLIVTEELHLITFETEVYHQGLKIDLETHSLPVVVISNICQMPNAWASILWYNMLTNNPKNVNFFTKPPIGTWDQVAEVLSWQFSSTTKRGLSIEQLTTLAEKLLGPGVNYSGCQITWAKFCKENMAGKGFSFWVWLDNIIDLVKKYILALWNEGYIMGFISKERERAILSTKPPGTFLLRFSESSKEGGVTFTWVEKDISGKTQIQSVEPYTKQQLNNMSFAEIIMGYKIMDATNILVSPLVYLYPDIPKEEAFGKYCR
compound,measurement,setting,value
YPGQ [peptide of galectin-3 (Y45-Q48)],direct binding to the STAT3 SH2 domain,[1],directly bound to the STAT3 SH2 domain
same,enhancement of STAT3 phosphorylation,AGS cells; abstract statement,enhanced its phosphorylation
OC[C@H]1O[C@@H](O[C@H]2[C@H](O)[C@@H](O)C(O)O[C@@H]2CO)[C@H](O)[C@@H](O)[C@H]1O (mixture of isomers) [lactose],cellular uptake of lactose,cells; stated without reference,too polar to be taken up by the cells
same,inhibition of STAT3 phosphorylation,[2],did not inhibit
same,inhibition of β-catenin stability,[2],did not inhibit
OC[C@H]1O[C@H](Sc2ccc(Cl)c(Cl)c2)[C@H](O)[C@@H](n2cc(-c3cc(F)c(F)c(F)c3)nn2)[C@H]1O [GB1107],uptake across cell membranes,cells,improved uptake across cell membranes; also recorded: can penetrate into cells
OC[C@H]1OC(O)[C@@H](O)[C@@H](O)[C@@H]1O (stereo partly drawn) [mannose],inhibition of STAT3 phosphorylation,[2],did not inhibit
same,inhibition of β-catenin stability,[2],did not inhibit
IL-6: IL-6 cytokine,STAT3 phosphorylation on IL-6 treatment,"AGS cells; AGS cells, IL-6 alone",induced STAT3 phosphorylation
